Experimental data taken from ChEMBL document CHEMBL3425469, “Discovery of imidazo[2,1-b]thiazole HCV NS4B inhibitors exhibiting synergistic effect with other direct-acting antiviral agents” (J Med Chem, 2015).
pEC50: −log10 of the molar value.

What was measured:
Hepatitis C virus [1] = experiment: Antiviral activity against Hepatitis C virus genotype 1b harboring V105M mutation transfected in human HuH7 cells after 72 hrs by luciferase assay; assay type: functional, cell-based, Hepacivirus hominis; settings: Huh-7, 72 h
Summary of the method: (§1)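 Huh-7 cells were transiently electroporated with genotype 1b replicon RNA carrying the specified mutation and plated at 10000 cells/well. Compounds were added at 0.5% DMSO final for 72 h at 37°C. Read-out was Bright-Glo luciferase. EC50 is the mean of two independent runs within 2-fold of each other. A reference drug EC50 was measured alongside each mutant replicon to validate it.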

Hepatitis C virus [2] = experiment: Antiviral activity against Hepatitis C virus genotype 1b Con 1 infected in human HuH7 cells at 80 nM after 72 hrs by luciferase assay in presence of 15 uM clemizole; assay type: functional, Hepacivirus hominis, Huh-7
Summary of the method: (§2)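 Huh-7 cells stably carrying a GT1b Con1 bicistronic luciferase replicon, seeded at 8000 cells/well. The test compound and the partner DAA are dosed orthogonally at various concentrations, final 0.5% DMSO, then incubated 72 h at 37°C. Bright-Glo luciferase read-out gives replicon inhibition as % of untreated control. Cytotoxicity is checked in parallel by CellTiter-Fluor. CI and DRI are derived by the Chou–Talalay median-effect method.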

Hepatitis C virus [3] = experiment: Antiviral activity against Hepatitis C virus genotype 1b harboring H3R NS4B mutation transfected in human HuH7 cells after 72 hrs by luciferase assay; assay type: functional, cell-based, Hepacivirus hominis; settings: Huh-7, 72 h; summary of the method: as §1
Hepatitis C virus [4] = experiment: Antiviral activity against Hepatitis C virus genotype 1b Con 1 infected in human HuH7 cells at 80 nM after 72 hrs by luciferase assay in presence of 7.5 uM clemizole; assay type: functional, Hepacivirus hominis, Huh-7
Summary of the method: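 Con1 GT1b luciferase replicon Huh-7 cells, seeded at 8000 cells/well. The compound was combined orthogonally with clemizole across a range of concentrations (0.5% DMSO final) and incubated for 72 h at 37°C. Bright-Glo luciferase inhibition was expressed as a percentage of the untreated control. Cytotoxicity was run in parallel.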

Hepatitis C virus [5] = experiment: Antiviral activity against Hepatitis C virus genotype 1b Con 1 infected in human HuH7 cells at 160 nM after 72 hrs by luciferase assay in presence of 0.08 nM daclatasvir; assay type: functional, Hepacivirus hominis, Huh-7
Summary of the method: (§3)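 Stable Con1 GT1b bicistronic luciferase replicon in Huh-7 cells, 8000 cells/well. Test compound and a marketed DAA or clemizole added alone or together at varied concentrations, 0.5% DMSO final. 72 h at 37°C, then luciferase read with Bright-Glo. Inhibition expressed as % of untreated control, with cytotoxicity run in parallel. CI and DRI derived by the Chou–Talalay median-effect method.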

Hepatitis C virus [6] = experiment: Antiviral activity against Hepatitis C virus genotype 1b Con 1 infected in human HuH7 cells at 20 nM after 72 hrs by luciferase assay in presence of 10 uM clemizole; assay type: functional, Hepacivirus hominis, Huh-7; summary of the method: as §3
Hepatitis C virus [7] = experiment: Antiviral activity against Hepatitis C virus genotype 1b Con 1 infected in human HuH7 cells at 160 nM after 72 hrs by luciferase assay in presence of 2160 nM sofobuvir; assay type: functional, Hepacivirus hominis, Huh-7; summary of the method: as §3
Hepatitis C virus [8] = experiment: Antiviral activity against Hepatitis C virus genotype 1b Con 1 infected in human HuH7 cells at 20 nM after 72 hrs by luciferase assay in presence of 12 nM simeprevir; assay type: functional, Hepacivirus hominis, Huh-7; summary of the method: as §3
Hepatitis C virus [9] = experiment: Antiviral activity against Hepatitis C virus genotype 1b Con 1 infected in human HuH7 cells at 20 nM after 72 hrs by luciferase assay in presence of 5 uM clemizole; assay type: functional, Hepacivirus hominis, Huh-7; summary of the method: as §2
Hepatitis C virus [10] = experiment: Antiviral activity against Hepatitis C virus genotype 1b Con 1 infected in human HuH7 cells at 20 nM after 72 hrs by luciferase assay in presence of 17.5 uM clemizole; assay type: functional, Hepacivirus hominis, Huh-7; summary of the method: as §2
Hepatitis C virus [11] = experiment: Antiviral activity against Hepatitis C virus genotype 1b Con 1 infected in human HuH7 cells at 2.5 nM after 72 hrs by luciferase assay in presence of 6 nM simeprevir; assay type: functional, Hepacivirus hominis, Huh-7; summary of the method: as §3
Hepatitis C virus [12] = experiment: Antiviral activity against Hepatitis C virus genotype 1b harboring M423I NS5B (thumb 2) mutation transfected in human HuH7 cells after 72 hrs by luciferase assay; assay type: functional, cell-based, Hepacivirus hominis; settings: Huh-7, 72 h; summary of the method: as §1
Hepatitis C virus [13] = experiment: Antiviral activity against Hepatitis C virus genotype 1b Con 1 infected in human HuH7 cells at 20 nM after 72 hrs by luciferase assay in presence of 6 nM simeprevir; assay type: functional, Hepacivirus hominis, Huh-7; summary of the method: as §2
Hepatitis C virus [14] = experiment: Antiviral activity against Hepatitis C virus genotype 1b Con 1 infected in human HuH7 cells at 20 nM after 72 hrs by luciferase assay in presence of 0.02 nM daclatasvir; assay type: functional, Hepacivirus hominis, Huh-7; summary of the method: as §3
Hepatitis C virus [15] = experiment: Antiviral activity against Hepatitis C virus genotype 1b Con 1 infected in human HuH7 cells at 80 nM after 72 hrs by luciferase assay in presence of 12.5 uM clemizole; assay type: functional, Hepacivirus hominis, Huh-7; summary of the method: as §2
Hepatitis C virus [16] = experiment: Antiviral activity against Hepatitis C virus genotype 1b Con 1 infected in human HuH7 cells at 20 nM after 72 hrs by luciferase assay in presence of 120 nM sofobuvir; assay type: functional, Hepacivirus hominis, Huh-7; summary of the method: as §3
Hepatitis C virus [17] = experiment: Antiviral activity against Hepatitis C virus genotype 1b Con 1 infected in human HuH7 cells at 20 nM after 72 hrs by luciferase assay in presence of 60 nM sofobuvir; assay type: functional, Hepacivirus hominis, Huh-7; summary of the method: as §2
Hepatitis C virus [18] = experiment: Antiviral activity against Hepatitis C virus genotype 1b Con 1 infected in human HuH7 cells at 2.5 nM after 72 hrs by luciferase assay in presence of 17.5 uM clemizole; assay type: functional, Hepacivirus hominis, Huh-7; summary of the method: as §3
Hepatitis C virus [19] = experiment: Antiviral activity against Hepatitis C virus genotype 1b Con 1 infected in human HuH7 cells at 10 nM after 72 hrs by luciferase assay in presence of 240 nM sofobuvir; assay type: functional, Hepacivirus hominis, Huh-7; summary of the method: as §3
Hepatitis C virus [20] = experiment: Antiviral activity against Hepatitis C virus genotype 1b Con 1 infected in human HuH7 cells at 2.5 nM after 72 hrs by luciferase assay in presence of 240 nM sofobuvir; assay type: functional, Hepacivirus hominis, Huh-7; summary of the method: as §3
Hepatitis C virus [21] = experiment: Antiviral activity against Hepatitis C virus genotype 1b Con 1 infected in human HuH7 cells at 5 nM after 72 hrs by luciferase assay in presence of 3 nM simeprevir; assay type: functional, Hepacivirus hominis, Huh-7; summary of the method: as §2
Hepatitis C virus [22] = experiment: Antiviral activity against Hepatitis C virus genotype 1b Con 1 infected in human HuH7 cells at 2.5 nM after 72 hrs by luciferase assay in presence of 0.16 nM daclatasvir; assay type: functional, Hepacivirus hominis, Huh-7; summary of the method: as §3
Hepatitis C virus [23] = experiment: Antiviral activity against Hepatitis C virus genotype 1b harboring H94R mutation transfected in human HuH7 cells after 72 hrs by luciferase assay; assay type: functional, cell-based, Hepacivirus hominis; settings: Huh-7, 72 h; summary of the method: as §1
Hepatitis C virus [24] = experiment: Antiviral activity against Hepatitis C virus genotype 1b Con 1 infected in human HuH7 cells at 5 nM after 72 hrs by luciferase assay in presence of 7.5 uM clemizole; assay type: functional, Hepacivirus hominis, Huh-7; summary of the method: as §2
Hepatitis C virus [25] = experiment: Antiviral activity against Hepatitis C virus genotype 1b Con 1 infected in human HuH7 cells at 40 nM after 72 hrs by luciferase assay in presence of 20 uM clemizole; assay type: functional, Hepacivirus hominis, Huh-7; summary of the method: as §2
Hepatitis C virus [26] = experiment: Antiviral activity against Hepatitis C virus genotype 1b Con 1 infected in human HuH7 cells at 10 nM after 72 hrs by luciferase assay in presence of 5 uM clemizole; assay type: functional, Hepacivirus hominis, Huh-7; summary of the method: as §3
Hepatitis C virus [27] = experiment: Antiviral activity against Hepatitis C virus genotype 1b Con 1 infected in human HuH7 cells at 20 nM after 72 hrs by luciferase assay in presence of 30 nM sofobuvir; assay type: functional, Hepacivirus hominis, Huh-7; summary of the method: as §2
Hepatitis C virus [28] = experiment: Antiviral activity against Hepatitis C virus genotype 1b Con 1 infected in human HuH7 cells at 5 nM after 72 hrs by luciferase assay in presence of 0.04 nM daclatasvir; assay type: functional, Hepacivirus hominis, Huh-7; summary of the method: as §2
Hepatitis C virus [29] = experiment: Antiviral activity against Hepatitis C virus genotype 1b Con 1 infected in human HuH7 cells at 20 nM after 72 hrs by luciferase assay in presence of 7.5 uM clemizole; assay type: functional, Hepacivirus hominis, Huh-7; summary of the method: as §2

Q: How did the pEC50 (Hepatitis C virus [1]) turn out when `O=C(c1nc2scc(C3CC3)n2c1Cl)N1CCN(C2CCCC2)C(=O)C1` was run?
A: Its pEC50 is 4.56.

Q: And the CI (Hepatitis C virus [2])?
A: Its CI is 1.

Q: What about the pEC50 (Hepatitis C virus [3]) of the same compound?
A: Its pEC50 is 5.96.

Q: And the CI (Hepatitis C virus [4])?
A: Its CI is 0.85.

Q: What about the CI (Hepatitis C virus [5]) of the same compound?
A: The CI was 0.42.

Q: And the CI (Hepatitis C virus [6])?
A: The CI was 0.61.

Q: What about the CI (Hepatitis C virus [7]) of the same compound?
A: Its CI is 0.3.

Q: What about the CI (Hepatitis C virus [8]) of the same compound?
A: Its CI is 0.64.

Q: And the CI (Hepatitis C virus [9])?
A: The CI was 0.94.

Q: And the CI (Hepatitis C virus [10])?
A: The CI was 1.18.

Q: What about the CI (Hepatitis C virus [11]) of the same compound?
A: The CI was 0.59.

Q: And the pEC50 (Hepatitis C virus [12])?
A: Its pEC50 is 8.05.

Q: What about the CI (Hepatitis C virus [13]) of the same compound?
A: The CI was 0.48.

Q: And the CI (Hepatitis C virus [14])?
A: Its CI is 0.98.

Q: What about the CI (Hepatitis C virus [15]) of the same compound?
A: The CI was 0.95.

Q: What about the CI (Hepatitis C virus [16]) of the same compound?
A: Its CI is 0.63.

Q: And the CI (Hepatitis C virus [17])?
A: The CI was 0.78.

Q: And the CI (Hepatitis C virus [18])?
A: Its CI is 1.36.

Q: And the CI (Hepatitis C virus [19])?
A: Its CI is 0.58.

Q: What about the CI (Hepatitis C virus [20]) of the same compound?
A: Its CI is 0.83.

Q: What about the CI (Hepatitis C virus [21]) of the same compound?
A: Its CI is 1.22.

Q: And the CI (Hepatitis C virus [22])?
A: Its CI is 0.98.

Q: What about the pEC50 (Hepatitis C virus [23]) of the same compound?
A: Its pEC50 is 5.40.

Q: What about the CI (Hepatitis C virus [24]) of the same compound?
A: The CI was 0.6.

Q: What about the CI (Hepatitis C virus [25]) of the same compound?
A: The CI was 1.2.

Q: What about the CI (Hepatitis C virus [26]) of the same compound?
A: Its CI is 0.82.

Q: What about the CI (Hepatitis C virus [27]) of the same compound?
A: The CI was 0.83.

Q: And the CI (Hepatitis C virus [28])?
A: Its CI is 0.89.

Q: And the CI (Hepatitis C virus [29])?
A: Its CI is 0.56.
